Rows were chosen to be rich in hits. Some 2.2% of all compounds tested hit in one or more screens of this group.
dFosB act: activators of mouse delta FosB homodimer; actives 0.99% (n = 340,000); activation, % at 25 µM; AID 493131; P13346; purified delta FosB, TAMRA-CDK5 oligo fluorescence polarization; percent of positive-control signal above neutral wells;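 active = mean activation above about 17%, with every replicate also reaching it, limit read from the data, passing the limit was not always enough; inconclusive = only one of the two conditions met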
Target sequence (P13346 whole entry, looked up): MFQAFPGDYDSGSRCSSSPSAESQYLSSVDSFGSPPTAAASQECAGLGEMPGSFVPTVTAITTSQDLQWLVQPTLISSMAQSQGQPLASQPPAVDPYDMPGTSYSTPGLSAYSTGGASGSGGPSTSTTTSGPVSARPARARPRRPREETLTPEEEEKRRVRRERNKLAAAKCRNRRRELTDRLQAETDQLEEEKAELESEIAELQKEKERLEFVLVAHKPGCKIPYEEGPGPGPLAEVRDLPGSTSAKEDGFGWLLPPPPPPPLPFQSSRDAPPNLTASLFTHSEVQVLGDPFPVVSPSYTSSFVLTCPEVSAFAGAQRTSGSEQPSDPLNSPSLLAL
S100A4 MyoIIA: inhibitors of human S100A4 binding to myosin IIA peptide; P26447; S100A4/TAMRA-MyoIIA peptide fluorescence polarization; inhibition, % at 10.7 µM; actives 0.14% (n = 360,000); AID 652163;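 active = mean inhibition of at least 70% across replicates, with every replicate also reaching that level; inconclusive = mean inhibition reaches 70% but some replicates fall short; inactive = mean inhibition below 70%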
Target sequence (P26447 whole entry, looked up): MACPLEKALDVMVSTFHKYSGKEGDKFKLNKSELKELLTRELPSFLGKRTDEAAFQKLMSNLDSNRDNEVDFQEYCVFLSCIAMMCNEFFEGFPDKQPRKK
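Test system: S100A4 monomer protein. Medium: HEPES buffer with Ca2+, pH 7.2. Reagent: fluorescent myosin IIA peptide, 5 nM. Compound dosing: single-point compound testing. Timing: 5 min between mix addition and reading. Benchmarks: DMSO neutral and TFP positive wells.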
F508del corr: CFTR F508del correction in bronchial cells | CFBE cells, YFP halide quenching; stimulated with forskolin plus potentiator P3; % fluorescence drop versus neutral controls | activity (quench increase), % at 7.58 µM | actives 0.36% (n = 350,000) | AID 720511;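 active = mean added fluorescence quench of at least 8% versus neutral control, with both replicates also reaching 8%; inconclusive = only one of the mean or replicate conditions met; inactive = mean below 8% and not both replicates reaching 8%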;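 note: cells transiently co-express mutant CFTR-F508del with the halide-sensitive YFP; corrector assay measuring rescue of mutant channel to the surface after 24 h compound exposure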
FGF22 binding: FGF22 (human) thermal shift binding | Q9HCT0 | recombinant FGF22 thermal shift, SYPRO orange fluorescence; percent of sucrose octasulfate shift, DMSO zero | AID 651658 | activity (Tm shift, normalised), % at 9.99 µM | actives 1.5% (n = 340,000);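 active = mean Tm shift, scaled 0 neutral to 100 positive control, at about 1.3% or above, every replicate too, limit read from the data; inconclusive = no clear call, values can overlap the other calls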
Target sequence (Q9HCT0 whole entry, looked up): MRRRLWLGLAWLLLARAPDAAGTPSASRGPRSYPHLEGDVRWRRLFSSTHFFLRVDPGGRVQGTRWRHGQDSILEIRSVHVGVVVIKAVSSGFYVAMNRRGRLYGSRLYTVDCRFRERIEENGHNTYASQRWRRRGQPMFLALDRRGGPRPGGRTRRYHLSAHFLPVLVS
* hit, by the source's call; u = inconclusive; x = no result given.

SMILES	dFosB act	S100A4 MyoIIA	F508del corr	FGF22 binding
C[C@H]1CCCCO[C@H](CN(C)S(=O)(=O)c2ccc(Cl)cc2)[C@@H](C)CN([C@@H](C)CO)C(=O)c2cc(NC(=O)Nc3cccc4ccccc34)ccc2O1	x	-9	-2	x
C[C@@H]1CN([C@@H](C)CO)C(=O)c2cc(NS(=O)(=O)c3ccc(F)cc3)ccc2O[C@@H](C)CCCCO[C@@H]1CN(C)C(=O)CCCN(C)C	x	-15	0	0
O=C(C[C@@H]1CC[C@H](NC(=O)Nc2cc(F)ccc2F)[C@@H](CO)O1)Nc1ccc(-c2ccccc2)cc1	x	2	1	1
CO[C@H]1CN(C)C(=O)c2ccc(NS(=O)(=O)c3cccc(F)c3)cc2OC[C@H](C)N(Cc2cc(F)ccc2F)C[C@@H]1C	x	8	-8	0
CCN1CCN(c2c(/C=C3\SC(=S)N(Cc4ccco4)C3=O)c(C)c(C#N)c(=O)n2C)CC1	56*	-34	1	0
COc1ccc(NC(=O)N[C@@H]2CC[C@H](CCNC(=O)Cc3ccncc3)O[C@H]2CO)cc1	x	6	-4	0
Cc1cc(C(F)(F)F)c2c(N)c(C(=O)NCc3ccc(Cl)cc3)sc2n1	x	4	-5	43*
C[C@H](CO)N1C[C@H](C)[C@@H](CN(C)C(=O)Nc2ccc(F)cc2)OCCCC[C@H](C)Oc2ccc(NS(=O)(=O)c3cccs3)cc2C1=O	x	-32	-2	-1
C[C@@H]1CN([C@@H](C)CO)C(=O)c2c(c3ccccc3n2C)-c2ccccc2CO[C@@H]1CN(C)S(=O)(=O)c1cn(C)cn1	x	3	2	0
O=C1O[C@H](c2ccccc2)[C@H](c2ccccc2)N2[C@H]1[C@@H](C(=O)Nc1nc3ccccc3s1)[C@]1(C(=O)Nc3ccc(C#CCCO)cc31)[C@H]2c1ccc(OCCO)cc1	x	3	-2	0
COc1cccc(/C=N/NC(=O)c2cc3cc([N+](=O)[O-])ccc3s2)c1O	41*	-1	x	0
Cc1ccc(NC(=O)Nc2ccc(Cl)cn2)cc1	8	-9	1	0
CC(C)NC(=O)Nc1ccc2c(c1)C(=O)N([C@H](C)CO)C[C@@H](C)[C@@H](CN(C)CC1CCCCC1)O2	x	1	-3	0
COc1ccc(NC(=O)COC(=O)CNS(=O)(=O)c2ccccc2)cc1OC	-3	1	14*	0
O=C(CCC(=O)Nc1ccc(Br)cc1)N/N=C/c1ccccc1O	29*	-2	2	0
COc1cccc(C#Cc2ccc3c(c2)O[C@H](CN(C)C(=O)c2ccccn2)[C@@H](C)CN([C@@H](C)CO)S3(=O)=O)c1	x	-8	0	0
CC(C)(C)NC(=O)/C=C/c1ccc(C(F)(F)F)cc1	-5	5	-1	43*
O=c1[nH][nH]c(-c2ccccc2)c1C=Nc1ccc(C(F)(F)F)cc1	-4	2	-1	44*
O=C(O)C[C@H]1CC[C@@H](NC(=O)c2ccccc2F)[C@@H](CO)O1	x	30	5	-1
CC(C)CC(=O)Nc1cccc(-c2nc3ncccc3o2)c1	-24	-1	0	0
CCOc1cc(/C=N/NC(=O)c2cccnc2)cc(Br)c1OCC(N)=O	-13	0	1	44*
CNC[C@H]1Oc2cc(C#Cc3cccnc3)ccc2S(=O)(=O)N([C@@H](C)CO)C[C@@H]1C	x	2	1	0
Nc1ccc(OCc2ccccc2)cc1[N+](=O)[O-]	6	7	2	0
Cc1nn(C)cc1S(=O)(=O)Nc1ccccc1Br	4	-1	1	0
C[C@H]1CN([C@@H](C)CO)S(=O)(=O)c2ccc(-c3ccc(C#N)cc3)cc2O[C@@H]1CN(C)Cc1cccc(F)c1	x	-14	3	0
SMILES	dFosB act	S100A4 MyoIIA	F508del corr	FGF22 binding
Cc1cc(N/N=C/c2cccc(F)c2)nc(NCc2ccccc2)n1	33*	1	-3	0
COCC(=O)Nc1ccc2c(c1)C(=O)N(C)C[C@@H](OC)[C@H](C)CN(C(=O)C1CCCC1)[C@H](C)CO2	x	-9	1	-1
C[C@@H]1CN([C@@H](C)CO)C(=O)c2cc(C3=CCCC3)cnc2O[C@@H]1CN(C)C(=O)c1cccnc1	x	15	0	0
NC(=O)c1cc(C(=O)c2ccc(Cl)cc2Cl)c[nH]1	-2	0	3	44*
CC(=NNC(=S)N(Cc1ccccn1)Cc1ccccn1)c1cnccn1	-5	2	8.2*	0
O=C(C[C@@H]1C[C@@H]2c3cc(NC(=O)c4cccnc4)ccc3O[C@@H]2[C@@H](CO)O1)NCc1ccc(Oc2ccccc2)cc1	x	10	0	0
CNC(=O)c1ccc(-c2ccc(OC)cc2)s1	3	x	x	x
O=C(COC(=O)c1ccc(O)cc1)Nc1ncc(Cl)cc1Cl	-7	1	1	44*
Cc1ccc(-c2nc(CS(=O)CC(=O)NCc3ccccn3)c(C)o2)cc1 (configuration not stated)	-7	-1	-5	0
C[C@H]1CN([C@@H](C)CO)C(=O)c2cccc(NC(=O)c3nc4ccccc4s3)c2O[C@H]1CN(C)Cc1ccc(Oc2ccccc2)cc1	x	3	1	0
CO[C@H]1CN(C)C(=O)c2cc(NS(=O)(=O)c3ccccc3)ccc2OC[C@H](C)N(Cc2ccccn2)C[C@H]1C	x	10	3	0
CC1=CC(=C(C#N)C#N)C=C(C)N1CCN1CCN(C(=O)Nc2ccc(Cl)c(Cl)c2)CC1	50*	x	x	x
Cc1ccc(NC(=O)c2cc(-c3ccc(C)c(C)c3O)n[nH]2)cc1C	23*	-8	-2	0
O=C(CCS(=O)(=O)Cc1ccccc1)NCCc1ccccc1	-8	2	0	43*
O=C(N/N=C/c1ccncc1)c1cc2ccccc2cc1O	4	8	-2	0
Cc1cc(C)c2c(N)c3cccc(C)c3nc2n1	49*	-11	x	0
CC(C)CCNC(=O)c1ccc2c(c1)ncn2C1CCCC1	-8	2	1	45*
CC(=O)N1SC(N)=NC1c1ccccc1 (configuration not stated)	0	x	x	x
CCOc1cc2nc3c4ccccc4n(C)c3nc2cc1OCC	-13	-4	2	0
CC1CCN(Cc2c(C(=O)N/N=C/c3cc(Br)ccc3O)nnn2-c2nonc2N)CC1	134*	1	u	0
N/C(=N\OC(=O)CCCOc1ccccc1)c1ccc([N+](=O)[O-])cc1	0	3	2	43*
CC(=O)Nc1ccc(NC(=O)Cn2c(-c3ccc(F)cc3)cnc2SCC(=O)Nc2c(C)cccc2C)cc1	64*	x	x	x
Cc1ccc(C(=O)O)cc1NC(=S)NC(=O)c1ccc(-c2ccccc2)cc1	-20	0	-1	43*
O=C(NC(=S)Nc1ccc2oc(=O)ccc2c1)c1cccc(F)c1	1	14	4	0
